Consider one substance from paper PMC6140336 (Cell, 2018).

Assay [1] has as its system TCR589-transduced 58−/− T cells. Kind of assay: IL-2 ELISA, TCR589-transduced cell line. Format: cell-based, murine. The settings on record: peptide-pulsed KG-1 APCs or OKT3, 24 hrs, result in words. In a few lines: (§1)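 58−/− cells carrying the TCR were rested overnight in complete RPMI. KG-1 APCs were pulsed with peptide for 2 h or overnight at 37 °C, washed, and mixed 1:1 with the T cells for 24 hrs at 37 °C. Secreted mouse IL-2 was measured by sandwich ELISA (avidin-HRP, TMB, H3PO4 stop) read at 450 and 570 nm. Biological and technical triplicates.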

Assay [2] has as its system SKW3 T cells expressing TCR589. The assay is described as follows: pERK1/2 phospho-flow cytometry, TCR589 cells. Format: cell-based, human. The settings on record: peptide-pulsed KG-1 cells or OKT3, 15 minutes, result in words. In outline:
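SKW3 cells were rested overnight. Peptide-pulsed KG-1 cells (2 h) were washed and mixed 1:1 with them (125,000 each), then co-cultured 15 min at 37 °C. Cells were fixed in 4% PFA then Cytofix (30 min, 37 °C), permeabilised in ice-cold methanol or Perm Buffer III, and stained 1 h at RT with anti-pERK1/2 (1:50) and anti-CD3. Mean pERK MFI of CD3+ cells by flow. Biological and technical triplicates.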
Background: A flow cytometer gives signals particle by particle.

In assay [3] the test system is SKW3 T cells expressing TCR55. Kind of assay: pERK1/2 phospho-flow cytometry, TCR55 cells. The class given is cell-based, human. The settings on record: peptide-pulsed KG-1 cells or OKT3, 15 minutes, result in words.
The test system of assay [4] is TCR55-transduced 58−/− T cells. The assay is described as follows: IL-2 ELISA, TCR55-transduced cell line. Format: cell-based, murine. The settings on record: peptide-pulsed KG-1 APCs or OKT3, 24 hrs, result in words. In outline:
as §1

Consider “OKT3: anti-CD3 antibody (clone OKT3), non-specific TCR stimulus”, for which the IL-2 secretion result in assay [1] and in assay [4] was “responded similarly” each time. Moreover, the “ERK1/2 phosphorylation (pERK)” value in assay [2] and in assay [3] was “robust ERK1/2 phosphorylation” throughout.
